Bridge positions count the residues as written; N and C are the ends. Square brackets hold non-standard residues; d marks the D form. Peptide text beside a SMILES is read from it. I, II: the chains in the order shown. pGlu = O=C1CC[C@@H](C(=O)O)N1
Tested on: C6
Assay: Relative potency for induction of Colony-Stimulating activity(CSA) of C6 stromal line.
Format: functional, Mus musculus
Set-up: reference not given here
How it was run: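 Murine C6 stromal cells (or subclone C6.4) were grown to confluence in RPMI with 10% FBS, then switched to serum-free medium with peptide (initially 0.001–1000 ng/mL, log doses, duplicate wells). Exposure was 1 h at 37 °C, followed by washing, and conditioned supernatant was collected 24 h later. Supernatant (10–2.5% v/v) plus C57Bl/6 femoral marrow went into 0.3% agar with 15% FBS for 7 days. Colonies of >50 cells were counted in triplicate. EC50 was taken from the ascending curve and expressed relative to the reference peptide.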

Row | SMILES | Relative potency
1 | NCCCC[C@H](NC(=O)[C@H](CCCC[C@H](NC(=O)[C@H](CC(=O)O)NC(=O)[C@H](CC(=O)O)NC(=O)[C@@H]1CCC(=O)N1)C(=O)N[C@@H](CCCCN)C(=O)O)NC(=O)[C@H](CC(=O)O)NC(=O)[C@H](CC(=O)O)NC(=O)[C@@H]1CCC(=O)N1)C(=O)O | 1
2 | NC(=O)CC[C@H](NC(=O)[C@H](CC[C@H](NC(=O)[C@H](CO)NC(=O)[C@H](CO)NC(=O)c1ccccn1)C(=O)N[C@@H](CCC(N)=O)C(N)=O)NC(=O)[C@H](CO)NC(=O)[C@H](CO)NC(=O)c1ccccn1)C(N)=O | <1e-06
3 | NCCCC[C@H](NC(=O)[C@@H](CCCC[C@@H](NC(=O)[C@H](CC(=O)O)NC(=O)[C@H](CCC(=O)O)NC(=O)[C@@H]1CCC(=O)N1)C(=O)N[C@@H](CCCCN)C(=O)O)NC(=O)[C@H](CC(=O)O)NC(=O)[C@H](CCC(=O)O)NC(=O)[C@@H]1CCC(=O)N1)C(=O)O | <1e-06
4 | NCCCC[C@H](NC(=O)[C@H](CCCC[C@H](NC(=O)[C@H](CC(=O)O)NC(=O)[C@H](CCC(=O)O)NC(=O)[C@@H]1CCC(=O)N1)C(=O)N[C@@H](CCCCN)C(N)=O)NC(=O)[C@H](CC(=O)O)NC(=O)[C@H](CCC(=O)O)NC(=O)[C@@H]1CCC(=O)N1)C(N)=O | 1
5 | NCCCC[C@H](NC(=O)[C@H](CCCC[C@H](NC(=O)[C@H](CCC(=O)O)NC(=O)[C@H](CCC(=O)O)NC(=O)[C@@H]1CCC(=O)N1)C(=O)N[C@@H](CCCCN)C(=O)O)NC(=O)[C@H](CCC(=O)O)NC(=O)[C@H](CCC(=O)O)NC(=O)[C@@H]1CCC(=O)N1)C(=O)O | 1
6 | NCCCC[C@H](NC(=O)[C@H](CCCC[C@H](NC(=O)[C@H](CC(=O)O)NC(=O)[C@H](CCC(=O)O)NC(=O)[C@H]1CCC(=O)N1)C(=O)N[C@@H](CCCCN)C(=O)O)NC(=O)[C@H](CC(=O)O)NC(=O)[C@H](CCC(=O)O)NC(=O)[C@H]1CCC(=O)N1)C(=O)O | 0.0001
7 | NCCCC[C@H](NC(=O)[C@H](CCCCCC[C@H](NC(=O)[C@H](CC(=O)O)NC(=O)[C@H](CCC(=O)O)NC(=O)[C@@H]1CCC(=O)N1)C(=O)N[C@@H](CCCCN)C(=O)O)NC(=O)[C@H](CC(=O)O)NC(=O)[C@H](CCC(=O)O)NC(=O)[C@@H]1CCC(=O)N1)C(=O)O | <1e-06
8 | NCCCC[C@H](NC(=O)[C@H](CCCCC[C@H](NC(=O)[C@H](CC(=O)O)NC(=O)[C@H](CCC(=O)O)NC(=O)[C@@H]1CCC(=O)N1)C(=O)N[C@@H](CCCCN)C(=O)O)NC(=O)[C@H](CC(=O)O)NC(=O)[C@H](CCC(=O)O)NC(=O)[C@@H]1CCC(=O)N1)C(=O)O | <1e-06
9 | NCCCC[C@H](NC(=O)[C@H](CCCC[C@H](NC(=O)[C@H](CC(=O)O)NC(=O)[C@H](CCC(=O)O)NC(=O)[C@@H]1CCCO1)C(=O)N[C@@H](CCCCN)C(=O)O)NC(=O)[C@H](CC(=O)O)NC(=O)[C@H](CCC(=O)O)NC(=O)[C@@H]1CCCO1)C(=O)O | <1e-06
10 | NCCCC[C@@H](NC(=O)[C@H](CCCC[C@H](NC(=O)[C@H](CC(=O)O)NC(=O)[C@H](CCC(=O)O)NC(=O)[C@@H]1CCC(=O)N1)C(=O)N[C@H](CCCCN)C(=O)O)NC(=O)[C@H](CC(=O)O)NC(=O)[C@H](CCC(=O)O)NC(=O)[C@@H]1CCC(=O)N1)C(=O)O | <1e-06
11 | CCCC[C@H](NC(=O)[C@H](CCCC[C@H](NC(=O)[C@H](C)NC(=O)[C@H](CO)NC(=O)c1ccccn1)C(=O)N[C@@H](CCCC)C(N)=O)NC(=O)[C@H](C)NC(=O)[C@H](CO)NC(=O)c1ccccn1)C(N)=O | <1e-06
12 | NCCC[C@H](NC(=O)[C@H](CCCC[C@H](NC(=O)[C@H](CC(=O)O)NC(=O)[C@H](CCC(=O)O)NC(=O)[C@@H]1CCC(=O)N1)C(=O)N[C@@H](CCCN)C(=O)O)NC(=O)[C@H](CC(=O)O)NC(=O)[C@H](CCC(=O)O)NC(=O)[C@@H]1CCC(=O)N1)C(=O)O | <1e-06
13 | NCCCC[C@H](NC(=O)[C@H](CC[C@H](NC(=O)[C@H](CC(=O)O)NC(=O)[C@H](CCC(=O)O)NC(=O)c1ccccn1)C(=O)N[C@@H](CCCCN)C(N)=O)NC(=O)[C@H](CC(=O)O)NC(=O)[C@H](CCC(=O)O)NC(=O)c1ccccn1)C(N)=O | 100
14 | NCCCC[C@H](NC(=O)[C@H](CCCC[C@H](NC(=O)[C@H](CC(=O)O)NC(=O)[C@H](CO)NC(=O)c1ccccn1)C(=O)N[C@@H](CCCCN)C(=O)O)NC(=O)[C@H](CC(=O)O)NC(=O)[C@H](CO)NC(=O)c1ccccn1)C(=O)O | 100
15 | NCCCC[C@H](NC(=O)[C@H](CCCC[C@H](NC(=O)[C@H](CC(=O)O)NC(=O)[C@H](CCC(=O)O)NC(=O)C1CCCCC1)C(=O)N[C@@H](CCCCN)C(=O)O)NC(=O)[C@H](CC(=O)O)NC(=O)[C@H](CCC(=O)O)NC(=O)C1CCCCC1)C(=O)O | <1e-06
16 | NCCCC[C@H](NC(=O)[C@H](CCCC[C@H](NC(=O)[C@H](CC(=O)O)NC(=O)[C@H](CCC(=O)O)NC(=O)c1cccs1)C(=O)N[C@@H](CCCCN)C(=O)O)NC(=O)[C@H](CC(=O)O)NC(=O)[C@H](CCC(=O)O)NC(=O)c1cccs1)C(=O)O | <1e-06
17 | NCCCC[C@H](NC(=O)[C@H](CCC(=O)O)NC(=O)[C@@H]1CCC(=O)N1)C(=O)N[C@@H](CCCC[C@H](NC(=O)[C@H](CCCCN)NC(=O)[C@H](CCC(=O)O)NC(=O)[C@@H]1CCC(=O)N1)C(=O)N[C@@H](CC(=O)O)C(=O)O)C(=O)N[C@@H](CC(=O)O)C(=O)O | < 1e-06
18 | NCCCC[C@H](NC(=O)[C@H](CCCC[C@H](NC(=O)[C@@H](CC(=O)O)NC(=O)[C@H](CCC(=O)O)NC(=O)[C@@H]1CCC(=O)N1)C(=O)N[C@@H](CCCCN)C(=O)O)NC(=O)[C@@H](CC(=O)O)NC(=O)[C@H](CCC(=O)O)NC(=O)[C@@H]1CCC(=O)N1)C(=O)O | <1e-06
19 | NCCCC[C@H](NC(=O)[C@H](CCC[C@H](NC(=O)[C@H](CC(=O)O)NC(=O)[C@H](CCC(=O)O)NC(=O)[C@@H]1CCC(=O)N1)C(=O)N[C@@H](CCCCN)C(=O)O)NC(=O)[C@H](CC(=O)O)NC(=O)[C@H](CCC(=O)O)NC(=O)[C@@H]1CCC(=O)N1)C(=O)O | < 1e-06
20 | NCCCC[C@H](NC(=O)[C@H](CCCC[C@H](NC(=O)[C@H](CC(=O)O)NC(=O)[C@H](CCC(=O)O)NC(=O)c1ccc2ccccc2n1)C(=O)N[C@@H](CCCCN)C(=O)O)NC(=O)[C@H](CC(=O)O)NC(=O)[C@H](CCC(=O)O)NC(=O)c1ccc2ccccc2n1)C(=O)O | <1e-06
21 | NCCCC[C@@H](CO)NC(=O)[C@H](CCCC[C@H](NC(=O)[C@H](CC(=O)O)NC(=O)[C@H](CCC(=O)O)NC(=O)[C@@H]1CCC(=O)N1)C(=O)N[C@H](CO)CCCCN)NC(=O)[C@H](CC(=O)O)NC(=O)[C@H](CCC(=O)O)NC(=O)[C@@H]1CCC(=O)N1 | <1e-06
22 | NCCCC[C@H](NC(=O)[C@H](CCCC[C@H](NC(=O)[C@H](CC(=O)O)NC(=O)[C@H](CO)NC(=O)[C@@H]1CCC(=O)N1)C(=O)N[C@@H](CCCCN)C(=O)O)NC(=O)[C@H](CC(=O)O)NC(=O)[C@H](CO)NC(=O)[C@@H]1CCC(=O)N1)C(=O)O | 10
23 | NCCCC[C@H](NC(=O)[C@H](CC[C@H](NC(=O)[C@H](CC(=O)O)NC(=O)[C@H](CCC(=O)O)NC(=O)[C@@H]1CCC(=O)N1)C(=O)N[C@@H](CCCCN)C(=O)O)NC(=O)[C@H](CC(=O)O)NC(=O)[C@H](CCC(=O)O)NC(=O)[C@@H]1CCC(=O)N1)C(=O)O | 1000
24 | N=C(N)NCCC[C@@H](NC(=O)[C@H](CCCC[C@H](NC(=O)[C@H](CC(=O)O)NC(=O)[C@H](CCC(=O)O)NC(=O)[C@@H]1CCC(=O)N1)C(=O)N[C@H](CCCNC(=N)N)C(=O)O)NC(=O)[C@H](CC(=O)O)NC(=O)[C@H](CCC(=O)O)NC(=O)[C@@H]1CCC(=O)N1)C(=O)O | <1e-06
25 | NCCCC[C@H](NC(=O)[C@H](CC[C@H](NC(=O)[C@H](CC(=O)O)NC(=O)[C@H](CO)NC(=O)c1ccccn1)C(=O)N[C@@H](CCCCN)C(=O)O)NC(=O)[C@H](CC(=O)O)NC(=O)[C@H](CO)NC(=O)c1ccccn1)C(=O)O | 10000
26 | NCCCC[C@H](NC(=O)[C@H](CSSC[C@H](NC(=O)[C@H](CC(=O)O)NC(=O)[C@H](CCC(=O)O)NC(=O)[C@@H]1CCC(=O)N1)C(=O)N[C@@H](CCCCN)C(=O)O)NC(=O)[C@H](CC(=O)O)NC(=O)[C@H](CCC(=O)O)NC(=O)[C@@H]1CCC(=O)N1)C(=O)O (I: [pGlu]EDCK-OH / II: [pGlu]EDCK-OH; disulfide I:4-II:4) | 0.01
27 | NCCCC[C@H](NC(=O)[C@H](CCCC[C@H](NC(=O)[C@H](CC(=O)O)NC(=O)[C@H](CCC(=O)O)NC(=O)[C@@H]1CCC(=O)N1)C(=O)N[C@@H](CCCCN)C(=O)O)NC(=O)[C@H](CC(=O)O)NC(=O)[C@H](CCC(=O)O)NC(=O)[C@@H]1CCC(=O)N1)C(=O)O [GLASPIMOD] | 1
